ChEMBL document CHEMBL1156002, “Synthesis, Raman, FT-IR, NMR spectroscopic characterization, antimicrobial activity, cytotoxicity and DNA binding of new mixed aza-oxo-thia macrocyclic compounds” (2009)

What was measured:
[1] = test system: Escherichia coli; assay: Antibacterial activity against Escherichia coli ATCC 11230 after 24 hrs by broth micro dilution method; assay type: functional
[2] = test system: Staphylococcus aureus; assay: Antibacterial activity against Staphylococcus aureus ATCC 6538 after 24 hrs by broth micro dilution method; assay type: functional
[3] = test system: Klebsiella pneumoniae; assay: Antibacterial activity against Klebsiella pneumoniae UC57 after 24 hrs by broth micro dilution method; assay type: functional
[4] = test system: Bacillus cereus; assay: Antibacterial activity against Bacillus cereus ATCC 7064 after 24 hrs by broth micro dilution method; assay type: functional
[5] = test system: Micrococcus luteus; assay: Antibacterial activity against Micrococcus luteus La 2971 after 24 hrs by broth micro dilution method; assay type: functional
[6] = test system: Proteus vulgaris; assay: Antibacterial activity against Proteus vulgaris ATCC 8427 after 24 hrs by broth micro dilution method; assay type: functional
[7] = test system: Mycolicibacterium smegmatis; assay: Antibacterial activity against Mycobacterium smegmatis CCM 2067 after 24 hrs by broth micro dilution method; assay type: functional
[8] = test system: Listeria monocytogenes; assay: Antibacterial activity against Listeria monocytogenes ATCC 15313 after 24 hrs by broth micro dilution method; assay type: functional
[9] = test system: Pseudomonas aeruginosa; assay: Antibacterial activity against Pseudomonas aeruginosa ATCC 27853 after 24 hrs by broth micro dilution method; assay type: functional
[10] = test system: Kluyveromyces marxianus; assay: Antifungal activity against Kluyveromyces fragilis NRRL 2415 at 100 ug after 72 hrs by agar disk diffusion assay; assay type: functional, organism-based
How it was run: (§1)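 Yeasts were pre-grown in Malt Extract Broth for 48 h. Sterile 6 mm discs loaded with compound solutions freshly made in DMSO were placed on inoculated agar and incubated at 25 °C for 72 h. The medium was supplemented with DMSO as a solvent control, and an appropriate reference antifungal disc was added to each plate.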

[11] = test system: Rhodotorula mucilaginosa; assay: Antifungal activity against Rhodotorula rubra DSM 70403 at 100 ug after 72 hrs by agar disk diffusion assay; assay type: functional, organism-based; how it was run: as §1
[12] = test system: Hanseniaspora guilliermondii; assay: Antifungal activity against Hanseniaspora guilliermondii DSM 3432 at 100 ug after 72 hrs by agar disk diffusion assay; assay type: functional, organism-based; how it was run: as §1
[13] = test system: Debaryomyces hansenii; assay: Antifungal activity against Debaryomyces hansenii DSM 70238 at 100 ug after 72 hrs by agar disk diffusion assay; assay type: functional, organism-based; how it was run: as §1
[14] = test system: Kluyveromyces marxianus; assay: Antifungal activity against Kluyveromyces fragilis NRRL 2415 after 24 hrs by broth micro dilution method; assay type: functional
How it was run: (§2)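 Broth microdilution was run in cation-adjusted Mueller Hinton Broth. Compounds were dissolved in DMSO at 2 mg mL^-1 and serially diluted two-fold. Yeast precultures were grown in Malt Extract Broth for 48 h. The final inoculum was about 10⁶ cfu mL^-1, and plates were incubated at 37 °C for 24 h. The MIC was read from this series.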

[15] = test system: Rhodotorula mucilaginosa; assay: Antifungal activity against Rhodotorula rubra DSM 70403 after 24 hrs by broth micro dilution method; assay type: functional; how it was run: as §2
[16] = test system: Candida albicans; assay: Antifungal activity against Candida albicans ATCC 10231 after 24 hrs by broth micro dilution method; assay type: functional; how it was run: as §2
[17] = test system: Hanseniaspora guilliermondii; assay: Antifungal activity against Hanseniaspora guilliermondii DSM 3432 after 24 hrs by broth micro dilution method; assay type: functional; how it was run: as §2
[18] = test system: Debaryomyces hansenii; assay: Antifungal activity against Debaryomyces hansenii DSM 70238 after 24 hrs by broth micro dilution method; assay type: functional; how it was run: as §2
[19] = test system: Escherichia coli; assay: Antibacterial activity against Escherichia coli ATCC 11230 at 30 ug after 24 hrs by agar disk diffusion assay; assay type: functional; conditions: ATCC 11230, 24 h, read-out: IZ
How it was run: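 Bacteria pre-grown in Nutrient Broth at 30 °C for 24 h. Sterile 6 mm discs loaded with compound solutions freshly made in DMSO were placed on inoculated agar and incubated at 35 °C for 24 h. The medium was supplemented with DMSO as a solvent control, and an appropriate reference antibiotic disc was added to each plate.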

[20] = test system: Staphylococcus aureus; assay: Antibacterial activity against Staphylococcus aureus ATCC 6538 at 30 ug after 24 hrs by agar disk diffusion assay; assay type: functional; conditions: ATCC 6538, 24 h, read-out: IZ
How it was run: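 Sterile 6 mm paper discs were loaded with ligand solution freshly prepared in DMSO and placed on inoculated agar. The inoculum came from broth cultures: bacteria in Nutrient Broth at 30 °C for 24 h, yeasts in Malt Extract Broth for 48 h. Plates were incubated at 35 °C for 24 h (bacteria) or 25 °C for 72 h (yeasts). A DMSO solvent control and a reference antibiotic disc were included on each plate.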

[21] = test system: Klebsiella pneumoniae; assay: Antibacterial activity against Klebsiella pneumoniae UC57 at 30 ug after 24 hrs by agar disk diffusion assay; assay type: functional; conditions: UC57, 24 h, read-out: IZ
How it was run: (§3)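 Disk diffusion with sterile 6 mm discs loaded with DMSO solutions of the test agents and placed on inoculated agar. Bacteria were pre-grown in Nutrient Broth at 30 °C for 24 h, and plates were incubated at 35 °C for 24 h. Each plate carried a reference antibiotic disc matched to the organism, and a DMSO-only solvent control was run.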

[22] = test system: Bacillus cereus; assay: Antibacterial activity against Bacillus cereus ATCC 7064 at 30 ug after 24 hrs by agar disk diffusion assay; assay type: functional; conditions: ATCC 7064, 24 h, read-out: IZ; how it was run: as §3
[23] = test system: Micrococcus luteus; assay: Antibacterial activity against Micrococcus luteus La 2971 at 30 ug after 24 hrs by agar disk diffusion assay; assay type: functional; conditions: La 2971, 24 h, read-out: IZ; how it was run: as §3
[24] = test system: Proteus vulgaris; assay: Antibacterial activity against Proteus vulgaris ATCC 8427 at 30 ug after 24 hrs by agar disk diffusion assay; assay type: functional; conditions: ATCC 8427, 24 h, read-out: IZ; how it was run: as §3
[25] = test system: Mycolicibacterium smegmatis; assay: Antibacterial activity against Mycobacterium smegmatis CCM 2067 at 30 ug after 24 hrs by agar disk diffusion assay; assay type: functional; conditions: CCM 2067, 24 h, read-out: IZ; how it was run: as §3
[26] = test system: Listeria monocytogenes; assay: Antibacterial activity against Listeria monocytogenes ATCC 15313 at 30 ug after 24 hrs by agar disk diffusion assay; assay type: functional; conditions: ATCC 15313, 24 h, read-out: IZ; how it was run: as §3
[27] = test system: Pseudomonas aeruginosa; assay: Antibacterial activity against Pseudomonas aeruginosa ATCC 27853 at 30 ug after 24 hrs by agar disk diffusion assay; assay type: functional; conditions: ATCC 27853, 24 h, read-out: IZ; how it was run: as §3
[28] = test system: Kluyveromyces marxianus; assay: Antifungal activity against Kluyveromyces fragilis NRRL 2415 at 20 ug after 72 hrs by agar disk diffusion assay; assay type: functional; conditions: NRRL 2415, 72 h, read-out: IZ; how it was run: as §1
[29] = test system: Rhodotorula mucilaginosa; assay: Antifungal activity against Rhodotorula rubra DSM 70403 at 20 ug after 72 hrs by agar disk diffusion assay; assay type: functional; conditions: DSM 70403, 72 h, read-out: IZ; how it was run: as §1
[30] = test system: Candida albicans; assay: Antifungal activity against Candida albicans ATCC 10231 at 20 ug after 72 hrs by agar disk diffusion assay; assay type: functional; conditions: ATCC 10231, 72 h, read-out: IZ; how it was run: as §1
[31] = test system: Hanseniaspora guilliermondii; assay: Antifungal activity against Hanseniaspora guilliermondii DSM 3432 at 20 ug after 72 hrs by agar disk diffusion assay; assay type: functional; conditions: DSM 3432, 72 h, read-out: IZ; how it was run: as §1
[32] = test system: Debaryomyces hansenii; assay: Antifungal activity against Debaryomyces hansenii DSM 70238 at 20 ug after 72 hrs by agar disk diffusion assay; assay type: functional; conditions: DSM 70238, 72 h, read-out: IZ; how it was run: as §1
[33] = test system: Escherichia coli; assay: Antibacterial activity against Escherichia coli ATCC 11230 at 10 IU after 24 hrs by agar disk diffusion assay; assay type: functional; how it was run: as §3
[34] = test system: Staphylococcus aureus; assay: Antibacterial activity against Staphylococcus aureus ATCC 6538 at 10 IU after 24 hrs by agar disk diffusion assay; assay type: functional; how it was run: as §3
[35] = test system: Klebsiella pneumoniae; assay: Antibacterial activity against Klebsiella pneumoniae UC57 at 10 IU after 24 hrs by agar disk diffusion assay; assay type: functional; how it was run: as §3
[36] = test system: Bacillus cereus; assay: Antibacterial activity against Bacillus cereus ATCC 7064 at 10 IU after 24 hrs by agar disk diffusion assay; assay type: functional; how it was run: as §3
[37] = test system: Micrococcus luteus; assay: Antibacterial activity against Micrococcus luteus La 2971 at 10 IU after 24 hrs by agar disk diffusion assay; assay type: functional; how it was run: as §3
[38] = test system: Proteus vulgaris; assay: Antibacterial activity against Proteus vulgaris ATCC 8427 at 10 IU after 24 hrs by agar disk diffusion assay; assay type: functional; how it was run: as §3
[39] = test system: Mycolicibacterium smegmatis; assay: Antibacterial activity against Mycobacterium smegmatis CCM 2067 at 10 IU after 24 hrs by agar disk diffusion assay; assay type: functional; how it was run: as §3
[40] = test system: Listeria monocytogenes; assay: Antibacterial activity against Listeria monocytogenes ATCC 15313 at 10 IU after 24 hrs by agar disk diffusion assay; assay type: functional; how it was run: as §3
[41] = test system: Pseudomonas aeruginosa; assay: Antibacterial activity against Pseudomonas aeruginosa ATCC 27853 at 10 IU after 24 hrs by agar disk diffusion assay; assay type: functional; how it was run: as §3

Molecule: GENTAMICIN
- MIC [1]: 6.25 µg/mL
- MIC [2]: 25 µg/mL
- MIC [3]: 6.25 µg/mL
- MIC [4]: 6.25 µg/mL
- MIC [5]: 25 µg/mL
- MIC [6]: 6.25 µg/mL
- MIC [7]: 12.5 µg/mL
- MIC [8]: 12.5 µg/mL
- MIC [9]: 6.25 µg/mL

Molecule: NYSTATIN
- inhibition zone (IZ) [10]: 20 mm
- inhibition zone (IZ) [11]: 18 mm
- inhibition zone (IZ) [12]: 21 mm
- inhibition zone (IZ) [13]: 16 mm
- MIC [14]: 6.25 µg/mL
- MIC [15]: 6.25 µg/mL
- MIC [16]: 3.12 µg/mL
- MIC [17]: 3.12 µg/mL
- MIC [18]: 12.5 µg/mL

Molecule: CN[C@H](CC(C)C)C(=O)N[C@H]1C(=O)N[C@@H](CC(N)=O)C(=O)N[C@H]2C(=O)N[C@H]3C(=O)N[C@H](C(=O)N[C@H](C(=O)O)c4cc(O)cc(O)c4-c4cc3ccc4O)[C@H](O)c3ccc(c(Cl)c3)Oc3cc2cc(c3O[C@@H]2O[C@H](CO)[C@@H](O)[C@H](O)[C@H]2O[C@H]2C[C@](C)(N)[C@H](O)[C@H](C)O2)Oc2ccc(cc2Cl)[C@H]1O [VANCOMYCIN]
- zone of inhibition at 30 µg/disc [19]: 22 mm
- zone of inhibition at 30 µg/disc [20]: 13 mm
- zone of inhibition at 30 µg/disc [21]: 22 mm
- zone of inhibition at 30 µg/disc [22]: 10 mm
- zone of inhibition at 30 µg/disc [23]: 20 mm
- zone of inhibition at 30 µg/disc [24]: 18 mm
- zone of inhibition at 30 µg/disc [25]: 20 mm
- zone of inhibition at 30 µg/disc [26]: 26 mm
- zone of inhibition at 30 µg/disc [27]: 34 mm

Molecule: CC(=O)N1CCN(c2ccc(OCC3COC(Cn4ccnc4)(c4ccc(Cl)cc4Cl)O3)cc2)CC1 (stereo unspecified) [KETOCONAZOLE]
- zone of inhibition at 20 µg/disc [28]: 21 mm
- zone of inhibition at 20 µg/disc [29]: 16 mm
- zone of inhibition at 20 µg/disc [30]: 22 mm
- zone of inhibition at 20 µg/disc [31]: 24 mm
- zone of inhibition at 20 µg/disc [32]: 14 mm

Molecule: CC1(C)S[C@@H]2[C@H](NC(=O)Cc3ccccc3)C(=O)N2[C@H]1C(=O)O [PENICILLIN G]
- inhibition zone (IZ) [33]: 18 mm
- inhibition zone (IZ) [34]: 13 mm
- inhibition zone (IZ) [35]: 18 mm
- inhibition zone (IZ) [36]: 8 mm
- inhibition zone (IZ) [37]: 10 mm
- inhibition zone (IZ) [38]: 14 mm
- inhibition zone (IZ) [39]: 15 mm
- inhibition zone (IZ) [40]: 10 mm
- inhibition zone (IZ) [41]: 36 mm
